Laboratory results published in ChEMBL document CHEMBL1158477, “Synthesis, in vivo evaluation, and molecular modeling studies of new pyrazolo[5,1-c][1,2,4]benzotriazine 5-oxide derivatives. Identification of a bifunctional hydrogen bond area related to the inverse agonism” (J Med Chem, 2009).
pKi: −log10 of the molar value. Active and inactive are the calls of the source. The rule behind the calls is not given here.

Key:
Mus musculus [1] = assay: Anxiolytic activity in CD1 albino mouse at 10 mg/kg, po after 30 mins by light/dark box test; assay type: functional, organism-based; set-up: dose 10 mg/kg
How it was run: (§1)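 Male CD-1 mice (22-24 g) given test substance po in 1% CMC (10 mL/kg), tested 30 min later in a light/dark box. Transfers between compartments and time spent in the illuminated side were measured. Values are mean ± SEM of 15-20 mice; compared with controls.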

Mus musculus [2] = assay: Anxiolytic activity in CD1 albino mouse at 30 mg/kg, po after 30 mins by light/dark box test; assay type: functional, organism-based; set-up: dose 30 mg/kg; how it was run: as §1
Mus musculus [3] = assay: Anxiolytic activity in CD1 albino mouse at 30 mg/kg, po after 30 mins by light/dark box test in presence of flumazenil; assay type: functional, organism-based; set-up: dose 30 mg/kg
How it was run: (§2)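 Light/dark box in male CD-1 mice. Test substance given po in 1% CMC 30 min before the test, with flumazenil 100 mg/kg ip (saline) co-treatment. Transfers between compartments and time in the lit side recorded. Mean ± SEM of 15-20 mice.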

Mus musculus [4] = assay: Effect on learning and memory process in CD1 albino mouse assessed as decrease in retention latency at 10 mg/kg, po after 24 hrs by passive avoidance test; assay type: functional, organism-based; set-up: dose 10 mg/kg
How it was run: (§3)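 Step-through passive avoidance in a two-compartment box (lit and dark compartments joined by a guillotine door). Male CD-1 mice dosed po (1% CMC) 30 min before training; retention tested 24 h later. Training and retention latencies recorded; mean ± SEM of 15-20 mice versus controls.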

Mus musculus [5] = assay: Effect on learning and memory process in CD1 albino mouse assessed as decrease in retention latency at 30 mg/kg, po after 24 hrs by passive avoidance test; assay type: functional, organism-based; set-up: dose 30 mg/kg; how it was run: as §3
Mus musculus [6] = assay: Effect on ethanol-induced sleeping time in CD1 albino mouse assessed as increase in duration of loss of righting reflex at 10 mg/kg, po preincubated 30 mins before ethanol challenge; assay type: functional, organism-based; set-up: dose 10 mg/kg
Mus musculus [7] = assay: Effect on ethanol-induced sleeping time in CD1 albino mouse assessed as increase in duration of loss of righting reflex at 30 mg/kg, po preincubated 30 mins before ethanol challenge; assay type: functional, organism-based; set-up: dose 30 mg/kg
Bos taurus = species: Bos taurus; assay: Displacement of [3H]flumazenil from GABAA/Benzodiazepine receptor in bovine brain at 10 uM
How it was run: (§4)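 Bovine brain membranes; displacement of specific [3H]flumazenil (Ro15-1788) binding. Percent inhibition measured at 10 μM; Ki determined only when inhibition at that concentration exceeded 80%. Ki given as mean ± SEM of five determinations.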

Mus musculus [8] = assay: Effect on motor coordination in CD1 albino mouse assessed as number of falls form rotarod at 3 mg/kg, po administered 60 mins before test measured for 30 seconds after 30 mins of drug infusion by rotarod test; assay type: functional
How it was run: (§5)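 Rota-rod in male CD-1 mice with a pretest. Test substance given po in 1% CMC; falls from the rotating rod counted over 30 s, assessed 30 min after treatment.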

Mus musculus [9] = assay: Effect on motor coordination in CD1 albino mouse assessed as number of falls form rotarod at 10 mg/kg, po […] measured for 30 seconds after 30 mins of dosing by rotarod test; assay type: functional; how it was run: as §5
Mus musculus [10] = assay: Anticonvulsant activity against pentylenetetrazole-induced shock in CD1 albino mouse assessed as shock latency at 3 mg/kg, po preincubated for 30 mins before pentylenetetrazole challenge measured for 30 mins (RVb=253.1 +/- 13 seconds); assay type: functional
Mus musculus [11] = assay: Anticonvulsant activity against pentylenetetrazole-induced shock in CD1 albino mouse assessed as shock latency at 10 mg/kg, po preincubated for 30 mins before pentylenetetrazole challenge measured for 30 mins (RVb=253.1 +/- 13 seconds); assay type: functional
Mus musculus [12] = assay: Anticonvulsant activity against pentylenetetrazole-induced convulsions in CD1 albino mouse assessed as convulsion latency at 3 mg/kg, po preincubated for 30 mins before pentylenetetrazole challenge measured for 30 mins (RVb=599 +/- 37.6 seconds); assay type: functional
Mus musculus [13] = assay: Anticonvulsant activity against pentylenetetrazole-induced convulsions in CD1 albino mouse assessed as convulsion latency at 10 mg/kg, po preincubated for 30 mins before pentylenetetrazole challenge measured for 30 mins (RVb=599 +/- 37.6 seconds); assay type: functional
Mus musculus [14] = assay: Effect on spontaneous motility in CD1 albino mouse assessed as number of movement on plane board at 3 mg/kg, po after 30 mins by hole-board test; assay type: functional
How it was run: (§6)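 Hole-board test in male CD-1 mice: animals placed singly on the board and allowed to explore panel and holes. Test run 30 min after po dosing in 1% CMC (10 mL/kg). Hole entries (curiosity) and plane movements (spontaneous motility) counted; 10 mice per group, compared with CMC controls.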

Mus musculus [15] = assay: Effect on spontaneous motility in CD1 albino mouse assessed as number of movement on plane board at 10 mg/kg, po after 30 mins by hole-board test; assay type: functional; how it was run: as §6
Mus musculus [16] = assay: Effect on explorative capacity in CD1 albino mouse assessed as curiosity-related number of head plugging activity on hole at 3 mg/kg, po after 30 mins by hole-board test; assay type: functional; how it was run: as §6
Mus musculus [17] = assay: Effect on explorative capacity in CD1 albino mouse assessed as curiosity-related number of head plugging activity on hole at 10 mg/kg, po after 30 mins by hole-board test; assay type: functional; how it was run: as §6
Mus musculus [18] = assay: Anxiogenic activity in CD1 albino mouse at 1 mg/kg, po after 30 mins by light/dark box test; assay type: functional, organism-based; set-up: dose 1 mg/kg; how it was run: as §1
Mus musculus [19] = assay: Anxiogenic activity in CD1 albino mouse at 3 mg/kg, po after 30 mins by light/dark box test; assay type: functional, organism-based; set-up: dose 3 mg/kg; how it was run: as §1
Mus musculus [20] = assay: Anxiogenic activity in CD1 albino mouse at 10 mg/kg, po after 30 mins by light/dark box test; assay type: functional, organism-based; set-up: dose 10 mg/kg; how it was run: as §1
Mus musculus [21] = assay: Anxiogenic activity in CD1 albino mouse at 30 mg/kg, po after 30 mins by light/dark box test; assay type: functional, organism-based; set-up: dose 30 mg/kg; how it was run: as §1
Mus musculus [22] = assay: Effect on learning and memory process in CD1 albino mouse assessed as improvement in retention latency at 1 mg/kg, po after 24 hrs by passive avoidance test; assay type: functional, organism-based; set-up: dose 1 mg/kg; how it was run: as §3
Mus musculus [23] = assay: Effect on learning and memory process in CD1 albino mouse assessed as improvement in retention latency at 3 mg/kg, po after 24 hrs by passive avoidance test; assay type: functional, organism-based; set-up: dose 3 mg/kg; how it was run: as §3
Mus musculus [24] = assay: Effect on ethanol-induced sleeping time in CD1 albino mouse assessed as increase in duration of loss of righting reflex at 3 mg/kg, po preincubated 30 mins before ethanol challenge; assay type: functional, organism-based; set-up: dose 3 mg/kg
[25] = Displacement of [3H]flumazenil from GABAA/Benzodiazepine receptor in bovine brain; set-up: species or system Bos taurus; how it was run: as §4
Mus musculus [26] = assay: Anxiogenic activity in CD1 albino mouse at 3 mg/kg, po after 30 mins by light/dark box test in presence of flumazenil; assay type: functional, organism-based; set-up: dose 3 mg/kg; how it was run: as §2
Mus musculus [27] = assay: Effect on motor coordination in CD1 albino mouse assessed as number of falls form rotarod at 30 mg/kg, po […] measured for 30 seconds after 30 mins of drug infusion by rotarod test; assay type: functional; details: 30 mg/kg; how it was run: as §5
Mus musculus [28] = assay: Anticonvulsant activity against pentylenetetrazole-induced shock in CD1 albino mouse assessed as shock latency at 30 mg/kg, po preincubated for 30 mins before pentylenetetrazole challenge measured for 30 mins (RVb=253.1 +/- 13 seconds); assay type: functional; details: 30 mg/kg
Mus musculus [29] = assay: Anticonvulsant activity against pentylenetetrazole-induced convulsions in CD1 albino mouse assessed as convulsion latency at 30 mg/kg, po preincubated for 30 mins before pentylenetetrazole challenge measured for 30 mins (RVb=599 +/- 37.6 seconds); assay type: functional; details: 30 mg/kg
Mus musculus [30] = assay: Effect on spontaneous motility in CD1 albino mouse assessed as number of movement on plane board at 30 mg/kg, po after 30 mins by hole-board test; assay type: functional; details: 30 mg/kg; how it was run: as §6
Mus musculus [31] = assay: Effect on spontaneous motility in CD1 albino mouse assessed as number of movement on plane board at 50 mg/kg, po after 30 mins by hole-board test; assay type: functional; how it was run: as §6
Mus musculus [32] = assay: Effect on spontaneous motility in CD1 albino mouse assessed as number of movement on plane board at 100 mg/kg, po after 30 mins by hole-board test; assay type: functional; how it was run: as §6
Mus musculus [33] = assay: Effect on explorative capacity in CD1 albino mouse assessed as curiosity-related number of head plugging activity on hole at 30 mg/kg, po after 30 mins by hole-board test; assay type: functional; details: 30 mg/kg; how it was run: as §6
Mus musculus [34] = assay: Effect on explorative capacity in CD1 albino mouse assessed as curiosity-related number of head plugging activity on hole at 50 mg/kg, po after 30 mins by hole-board test; assay type: functional; how it was run: as §6
Mus musculus [35] = assay: Effect on explorative capacity in CD1 albino mouse assessed as curiosity-related number of head plugging activity on hole at 100 mg/kg, po after 30 mins by hole-board test; assay type: functional; how it was run: as §6

CC(Oc1ccc2c(c1)n1ncc(I)c1n[n+]2[O-])c1ccccc1 (stereo in doubt; (+)-16) [listing 1 of 2 here]
Activity (Mus musculus [1]): Active
Activity (Mus musculus [2]): Active
Activity (Mus musculus [3]): inactive
Activity (Mus musculus [4]): Active
Activity (Mus musculus [5]): Active
Activity (Mus musculus [6]): Active
Activity (Mus musculus [7]): Active
Activity (Bos taurus): > 80%

[O-][n+]1nc2c(I)cnn2c2cc(Oc3ccccc3)ccc21
Activity (Mus musculus [8]): 0.9
Activity (Mus musculus [9]): 0.6
Activity (Mus musculus [10]): 264.7 s
Activity (Mus musculus [11]): 243.6 s
Activity (Mus musculus [12]): 516.1 s
Activity (Mus musculus [13]): 345.5 s
Activity (Mus musculus [14]): 73.2
Activity (Mus musculus [15]): 63.8
Activity (Mus musculus [16]): 38
Activity (Mus musculus [17]): 39.8
Activity (Mus musculus [18]): Active
Activity (Mus musculus [19]): Active
Activity (Mus musculus [20]): Active
Activity (Mus musculus [21]): Active
Activity (Mus musculus [22]): Active
Activity (Mus musculus [23]): Active
Activity (Mus musculus [6]): Active
Activity (Mus musculus [24]): Active
Activity (Bos taurus): > 80%
pKi [25]: 8.07
Activity (Mus musculus [26]): inactive

CC(Oc1ccc2c(c1)n1ncc(I)c1n[n+]2[O-])c1ccccc1 (stereo in doubt; (+)-16) [listing 2 of 2 here]
Activity (Mus musculus [9]; 10 mg/kg): 2.5
Activity (Mus musculus [27]): 1.3
Activity (Mus musculus [11]; 10 mg/kg): 543.7 s
Activity (Mus musculus [28]): 345.3 s
Activity (Mus musculus [13]; 10 mg/kg): 733.5 s
Activity (Mus musculus [29]): 607.7 s
Activity (Mus musculus [15]; 10 mg/kg): 55.5
Activity (Mus musculus [30]): 59.7
Activity (Mus musculus [31]): 62.9
Activity (Mus musculus [32]): 80
Activity (Mus musculus [17]; 10 mg/kg): 25.1
Activity (Mus musculus [33]): 31.9
Activity (Mus musculus [34]): 39.3
Activity (Mus musculus [35]): 30.4
pKi [25]: 6.22
